The subject of experiment [1] is LNCaP. Kind of experiment: Cytotoxicity against human LNCAP cells after 72 hrs by AlamarBlue end point assay. It counts as functional, cell-based. The procedure, abridged:
(§1)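 Cells in phenol-red-free RPMI-1640 at 37 °C, 5% CO2, with 5% FBS (DuCaP 10% FBS). Seeded per well for 24 h: LNCaP 4000, C4-2B 3000, DuCaP 15 000, BPH-1 3000, WPMY-1 2000. Compounds in DMSO were diluted in medium (final DMSO 0.3%). After 72 h, metabolic activity was read by AlamarBlue. Controls were a DMSO equivalent and vinblastine 25 nM.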
In general terms: Alamar Blue is a resazurin reagent that responds to reducing activity.

Experiment [2] can be described thus: Cytotoxicity against human C4-2B cells after 72 hrs by AlamarBlue end point assay. It counts as functional, cell-based. The settings on record: LNCaP C4-2B. In short, it runs like this:
as §1

Experiment [3] has as its system LNCaP. Kind of experiment: Cytotoxicity against human LNCAP cells assessed as decrease in cell confluence measured every 2 hrs for 72 hrs by real-time live-cell imaging analysis relative to DMSO control. It counts as functional, cell-based. In short, it runs like this:
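LNCaP cells in phenol-red-free RPMI-1640 with 5% FBS were seeded at 4000 per well for 24 h. They were then treated with compounds diluted from DMSO (final DMSO 0.3%). The IncuCyte live-cell imager took images every 2 h for 72 h, and growth was tracked as increasing confluence. Controls were a DMSO equivalent and vinblastine 25 nM.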

Experiment [4] can be described thus: Cytotoxicity against human DuCaP cells after 72 hrs by AlamarBlue end point assay. It counts as functional, cell-based. The procedure, abridged: as §1
Experiment [5] is described as follows: Cytotoxicity against human BPH1 cells after 72 hrs by AlamarBlue end point assay. It counts as cell-based. The settings on record: BPH-1, 72 h. The procedure, abridged: as §1
A short description of experiment [6]: Cytotoxicity against human WPMY-1 cells after 72 hrs by AlamarBlue end point assay. It counts as cell-based. The following applies: WPMY-1, 72 h. The procedure, abridged: as §1
The test system of experiment [7] is LNCaP. Kind of experiment: Selectivity index, ratio of IC50 for human BPH1 cells to IC50 for human LNCAP cells. It counts as functional.
Experiment [8] deals with LNCaP. Kind of experiment: Selectivity index, ratio of IC50 for human WPMY-1 cells to IC50 for human LNCAP cells. It counts as functional.

Molecules are shown by their SMILES.

As for `C=C1C[C@]23C[C@H](OC(C)=O)[C@]4(O)[C@@]5(C)C[C@H](O)C[C@]46C([C@H]2[C@H]1[C@@H](OC(=O)/C(C)=C/C)[C@@H](OC(=O)/C(C)=C/C)[C@H]36)N(C)C5.O=C(O)C(F)(F)F` (stereo partly drawn), the IC50 in the experiment on LNCaP [1] came to 3.1 nM; in experiment [2] it was 6.2 nM; in experiment [4], 8.7 nM; in experiment [5] it was 11.5 nM; in experiment [6] it was 6.6 nM. Further, in the experiment with LNCaP [3], the Activity entry was “Dose-dependent effect”. The Ratio IC50 in the experiment on LNCaP [7] is 3.7; with LNCaP [8] it was 2.1.

Turning to `C=C1C[C@]23C[C@H](OC(C)=O)[C@]4(O)[C@@]5(C)C[C@H](O)C[C@]46C([C@H]2[C@H]1[C@@H](OC(=O)/C(C)=C/C)[C@@H](OC(=O)/C(C)=C/CO)[C@H]36)N(C)C5` (stereo partly drawn), the IC50 was 10.9 nM in the experiment with LNCaP [1]; 7 nM in experiment [2]; 9.9 nM in experiment [4]; 11.4 nM in experiment [5]; 9.6 nM in experiment [6].

Take `CC[C@]1(O)C[C@@H]2CN(CCc3c([nH]c4ccccc34)[C@@](C(=O)OC)(c3cc4c(cc3OC)N(C)[C@H]3[C@@](O)(C(=O)OC)[C@H](OC(C)=O)[C@]5(CC)C=CCN6CC[C@]43[C@@H]65)C2)C1` [VINBLASTINE]: the IC50 in the experiment on LNCaP [1] worked out at 3.2 nM; in experiment [2] it was 2.4 nM; in experiment [4] it was 3.7 nM; in experiment [5], 3.8 nM; in experiment [6] it was 4.2 nM.

As to `C=C1C[C@]23C[C@H](O)[C@]4(O)[C@@]5(C)C[C@H](O)C[C@]46C([C@H]2[C@H]1[C@@H](OC(=O)/C(C)=C/C)[C@@H](OC(=O)c1ccccc1)[C@H]36)N(C)C5` (stereo partly drawn), the IC50 with LNCaP [1] was 190 nM; in experiment [2] it was 205 nM; in experiment [4], 154 nM; in experiment [5], 236 nM; in experiment [6], 140 nM.

On to `C=C1C[C@]23C[C@H](O)[C@]4(O)[C@@]5(C)C[C@H](O)C[C@]46C([C@H]2[C@H]1[C@@H](OC(=O)/C(C)=C/C)[C@@H](OC(=O)/C(C)=C/CO)[C@H]36)N(C)C5` (stereo partly drawn), for which the IC50 in the experiment on LNCaP [1] amounted to 379 nM; in experiment [2] it was 340 nM; in experiment [4], 355 nM; in experiment [5], 177 nM; in experiment [6], 328 nM.

In the case of `C=C1C[C@@]23[C@H]4[C@H](OC(=O)c5ccccc5)[C@H](OC(=O)/C(C)=C/C)[C@@H]1[C@@H]2C1N(C)C[C@]2(C)C[C@H](O)C[C@@]14[C@]2(O)[C@@H](O)[C@@H]3O` (stereo partly drawn), the IC50 in the experiment on LNCaP [1] was 6.7 nM; in experiment [2], 5.2 nM; in experiment [4], 4.1 nM; in experiment [5], 9.2 nM; in experiment [6], 4.9 nM.

With `C=C1C[C@@]23[C@H]4[C@H](OC(=O)/C(C)=C/C)[C@H](OC(=O)/C(C)=C/C)[C@@H]1[C@@H]2C1N(C)C[C@]2(C)C[C@H](O)C[C@@]14[C@]2(O)[C@@H](O)[C@@H]3O` (stereo partly drawn), the 50% inhibitory concentration (IC50) came to 50.8 nM in the experiment with LNCaP [1]; 93.8 nM in experiment [2]; 55.7 nM in experiment [4]; 64.3 nM in experiment [5]; 86 nM in experiment [6].

As to `C=C1C[C@@]23[C@H]4[C@H](OC(=O)/C(C)=C/CO)[C@H](OC(=O)/C(C)=C/C)[C@@H]1[C@@H]2C1N(C)C[C@]2(C)C[C@H](O)C[C@@]14[C@]2(O)[C@@H](O)[C@@H]3O` (stereo partly drawn), the concentration for half-maximal inhibition (IC50) in the experiment on LNCaP [1] was found to be 72.6 nM; in experiment [2] it was 135 nM; in experiment [4], 70.7 nM; in experiment [5], 134 nM; in experiment [6], 155 nM.

In the case of `C=C1C[C@]23C[C@H](O)[C@]4(O)[C@@]5(C)C[C@H](O)C[C@]46C([C@H]2[C@H]1[C@@H](OC(=O)/C(C)=C/C)[C@@H](OC(=O)/C(C)=C/C)[C@H]36)N(C)C5` (stereo partly drawn), the IC50 was 27.2 nM with LNCaP [1]; 45 nM in experiment [2]; 86.9 nM in experiment [4]; 29.6 nM in experiment [5]; 48.2 nM in experiment [6].

The IC50 is the midpoint of a concentration-inhibition curve.

These data come from ChEMBL document CHEMBL3758141, “Cytotoxic C20 Diterpenoid Alkaloids from the Australian Endemic Rainforest Plant Anopterus macleayanus” (J Nat Prod, 2015).
